Sampled rows, rich in hits. Any-hit rate of the full collection: about 5.7%.
Calb FLC = C. albicans growth inhibition with fluconazole, primary screen, CaCi-2 strain, Alamar Blue fluorescence; growth inhibition, % (concentration not given with the values); 300,000 compounds, 0.57% hits; C. albicans CaCi-2 (fluconazole-resistant clinical isolate) + fluconazole, 48 h;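 active = growth inhibition above about 58% in most replicates, limit read from the data, passing the limit was not always enough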;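 note: all wells also contain fluconazole at 8 µg/ml as a sub-toxic cotreatment; 0% = median of DMSO wells and 100% = median of geldanamycin control wells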
Beta apoptosis = inhibitors of cytokine-induced beta cell apoptosis, primary screen, luminescence. INS-1E cytokine-induced death, ATP luminescence, 48 h; percent of positive-control rescue, neutral wells zero. AID 435005, 2010. protection from apoptosis, % (concentration not given with the values). 300,000 compounds, 0.8% hits;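 active = Every replicate reaches about 75%, or at least half do and their mean reaches it too, limit read from the data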;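 note: 0% = cytokine-treated negative control wells and 100% = positive control rescue; higher means more ATP so stronger rescue from cytokine killing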
CSC inhib = cancer stem cell viability inhibitors, primary screen, luminescence. cancer stem cell-like cells viability. inhibition, % at 7.5 µM. 300,000 compounds, 1.1% hits. AID 2717, 2010; in the data active = inhibition above about 75%; tested in HMLE shEcad cells
Mdm2 MdmX PPI = inhibitors of human Mdm2-MdmX association, primary screen, cell-based, luminescence, split luciferase, SaOS-2, uHTS; Protein Mdm4 (Homo sapiens) + E3 ubiquitin-protein ligase Mdm2 (Homo sapiens), …; SaOS-2 split-luciferase Mdm2/MdmX complementation; inhibition, % at 8 µM; 330,000 compounds, 3% hits;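 active = inhibition of at least 50% at 8 µM in the primary screen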
T cruzi inh = inhibitors of intracellular T. cruzi growth, primary screen, luminescence, NIH3T3 host cells; 300,000 compounds, 1.4% hits; inhibition, % (concentration not given with the values); AID 1885, 2009; T. cruzi beta-gal in NIH3T3, 90 h;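 active = mean inhibition across valid replicates above about 55%, limit read from the data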;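 note: signal also drops with host cell toxicity which is not excluded here; 0% = plate median of DMSO wells and 100% = zero luminescence signal; higher percent means less beta-gal luminescence so fewer parasites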
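System: Mouse NIH/3T3 fibroblasts infected with β-gal-expressing T. cruzi Tulahuen C4 | Quantity: NIH/3T3 cells, 5,000 per well | Reagent: 5000 reporter trypomastigotes per well | Dosing: Compound pinned at 50 nL/well, DMSO | Schedule: 3 h host attachment, then at least 90 h co-culture | Detection: GalScreen luminescence, 60 min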
SKKanGAS inh = S. pyogenes SKKanGAS growth inhibitors in kanamycin, primary screen, streptokinase expression inhibitor project, SKKanGAS strain, BacTiter-Glo luminescence; 6 h; 300,000 compounds, 1.3% hits; AID 1662, 2009; inhibition, % at 7.5 µM;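 active = mean replicate score, as percent of positive control median, at least 50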;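 note: strain carries kanamycin resistance gene driven by streptokinase promoter and grows in 40 µg/ml kanamycin; loss of luminescence reflects streptokinase promoter inhibition or plain growth inhibition; 0% = median of DMSO wells and 100% = positive control at its reference dose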
Starred values were filed as active, the others as inactive; ? = inconclusive; . = no result shown.

SMILES	Calb FLC	Beta apoptosis	CSC inhib	Mdm2 MdmX PPI	T cruzi inh	SKKanGAS inh
Cc1ccc(C)c(SCC(=O)Nc2nnc(-c3ccccc3)o2)c1	81*	-19	6	29	-17	82*
CCN(CC)C(=O)Cn1cc(S(=O)(=O)CC(=O)Nc2ccccc2F)c2ccccc21	14	0	0	7	14	-1
CCOC(=O)/C(=N\Nc1cccc(C(F)(F)F)c1)N1CCOCC1	114*	-4	83*	-10	-12	-7
COc1cc(F)ccc1CN1CCC(n2nccc2NC(=O)C2CCOC2)CC1 (stereo not given)	5	.	-2	6	7	52*
Cc1ccc(C)c(NC(=S)N2CCN(c3cccc(C(F)(F)F)c3)CC2)c1	2	-7	1	16	8	-4
Cc1ccc2[nH]c(C)c(CCN(Cc3cccnc3)C(=S)NC(C)(C)C)c2c1	7	0	2	6	34	-1
Cc1cc(C(=O)O)ccc1-n1c(C)cc(/C=C2\SC(=O)NC2=O)c1C	2	0	-12	4	-9	14
CN(C1=C(NC(=O)c2ccccc2)C(=O)c2ccccc2C1=O)C1CCS(=O)(=O)C1 (stereo not given)	?	97*	14	21	37	35
Cc1ccc2c(CN3CCN(Cc4ccccc4)CC3)cc(=O)oc2c1C	-12	-6	-7	-3	57*	0
COc1cc(C(=O)Nc2nnc(S(=O)(=O)N3CCCCCC3)s2)cc(OC)c1OC	-7	-5	19	-5	-10	25
C/C(=N\NC(=S)NCCc1ccccc1)c1cccc(Br)c1	-41	-3	15	1	17	21
CC(C)Sc1cc(N2CCCC2)nc(-c2ccc(F)cc2)n1	0	-1	0	22	12	76*
COc1ccc(/C=N\NC(=O)COc2ccccc2Cl)cc1Cn1nc(C)cc1C	-26	9	-6	2	9	-8
Cc1cccc(N=Nc2c(C)[nH]n(C(N)=S)c2=O)c1C	105*	28	-7	-36	-2	13
Cc1onc(-c2ccccc2)c1C(=O)NNC(=S)NC(=O)/C=C/c1cccs1	-10	16	26	14	-1	95*
CC1=CC(C)(C)N(C(=O)CCl)c2cc(C)ccc21	-10	4	-4	16	11	.
CN(CCC#N)C(=O)c1cc2c(Cl)nc3ccccc3c2s1	1	-3	-6	4	-12	-3
CC(=O)c1c(C)[nH]c(C(=O)OCC(=O)Nc2ccc(Cl)cc2[N+](=O)[O-])c1C	2	113*	-3	36	1	-12
COc1ccc(-c2cc(C(=O)N3CC4(C)CC3CC(C)(C)C4)no2)cc1OC (stereo not given)	16	-8	83*	25	18	-11
CC(C)(C)OC(=O)NCCCCCNC(=O)c1[nH]cnc1C(=O)N[C@@H](CCCCNC(=O)OC(C)(C)C)C(=O)OC(C)(C)C	21	17	12	13	-10	13
COc1ccc(/C=C(/NC(=O)c2ccccc2)c2nc3ccccc3[nH]2)cc1OC	-1	10	-7	6	3	1
Cc1cccc(N=N/C(=C\O)C(=O)c2cccs2)c1	-16	13	92*	40	29	0
CCC(NC(=O)CCc1nnc(-c2cc(C)on2)o1)C12CC3CC(CC(C3)C1)C2 (stereo not given)	2	-1	18	8	24	5
CC(C)CCc1noc(CN(C)CC2CCN(Cc3ccccc3)CC2)n1	-19	0	21	-42	55*	-1
CC(=O)N(C)c1ccc(OCC(O)Cn2c(C)nc3ccccc32)cc1 (stereo not given)	16	7	-12	20	8	2
SMILES	Calb FLC	Beta apoptosis	CSC inhib	Mdm2 MdmX PPI	T cruzi inh	SKKanGAS inh
COc1ccc(OC)c(-c2cc(C(F)(F)F)c3c(n2)sc2c(O)cc(=O)[nH]c23)c1	0	3	1	22	-4	81*
Fc1cccc(Nc2ncnc3c2cnn3-c2ccccc2)c1	-8	19	36	-103	9	-6
O=C(Nc1nnc(SCc2ccccc2Cl)s1)C1COc2ccccc2O1 (stereo not given)	12	1	19	29	16	69*
CC(C)CN(C(=O)CCNC(=O)c1ccccc1Cl)C1CCS(=O)(=O)C1 (stereo not given)	.	-12	-8	16	.	.
COc1ccc(-c2cc(-c3ccc(Cl)cc3)n[nH]2)c(O)c1	24	5	28	-218	24	?
COCCNC(=O)Cn1nc(-c2ccc(Cl)cc2)c2ccccc2c1=O	8	0	-8	24	-12	0
Clc1ccc(-c2nnnn2-c2ccc(Cl)c(Cl)c2)cc1Cl	26	11	?	-2	.	58*
CCCC(=O)N1CCN(c2ccc(NC(=O)c3ccc([N+](=O)[O-])o3)cc2Cl)CC1	17	.	.	.	57*	3
Cc1ccccc1C(=O)N1CCN(c2ccc(NC(=O)c3cccnc3)cc2)CC1	-20	75*	-3	17	-6	-8
Cc1ccc(-c2n[nH]c(=S)n2/N=C/c2cccs2)cc1	-3	3	8	-8	2	36
CN(C)CCCN(C(=O)COc1ccc(Cl)cc1)c1nc2cc3c(cc2s1)OCO3	0	114*	-4	29	23	5
O=S(=O)(c1ccccc1F)N1CCN(c2nc(-c3cccnc3)nc3ccccc23)CC1	.	-7	.	-9	.	.
COc1cc(OC)c(OC)cc1CNC(=O)c1cc(=O)[nH]c2ccccc12	-19	4	-8	9	3	0
c1ccc(C2C3=C(Nc4ncnn42)c2ccccc2CCC3)cc1 (stereo not given)	-2	2	1	-30	-6	3
O=C1NC(=S)S/C1=C\c1ccc(SCc2ccccc2)o1	.	8	76*	.	.	.
Cc1nc(Cl)cc(N/N=C/c2ccc(O)cc2O)n1	1	15	7	32	2	0
COc1ccc(-c2oc(=O)c3cc(OC)c(OC)cc3c2C#CC2(O)CCCCC2)cc1	.	-6	5	25	.	.
CN(C)c1ccc(/C=C/C=C2/SC(=S)N(c3ccccc3)C2=O)cc1	-49	20	82*	31	0	25
CCOc1cc(S(=O)(=O)NCc2ccccc2)c(OCC)cc1-n1cnnn1	100*	-4	9	7	5	-2

Bioassay records as filed in PubChem.
